According to ChEMBL document CHEMBL1155808, “Antitumor activity of bis-indole derivatives” (J Med Chem, 2008):
Activity calls are given as the source filed them. No cut-off for these calls is given here. Where a SMILES comes first, the peptide text is derived from it. The star is where a group is joined. Cbz = O=C(OCc1ccccc1)*

Columns and labels:
HEL = assay: Antiproliferative activity against human HEL cells after 48 hrs by MTT assay; format: functional, cell-based
[1] = Inhibition of plasma membrane electron transport pathway in human HL60 cells by WST1 reduction assay; format: cell-based; settings: HL-60
Procedure, shortened: (§1)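 Cells at 10^5 per well in 0.1 ml pretreated 30 min with compound in DMSO (<0.1% final), then WST-1/mPMS added (final 500 µM and 20 µM); WST-1 reduction followed in real time at 450 nm; averages ± S.E.M. of four independent experiments.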

[2] = Cytotoxicity against human Non-small cell lung carcinoma cells; format: functional; settings: for CC50: read-out: pLC50 (the source's name) (converted); for TGI: read-out: pTGI (converted)
Procedure, shortened: (§2)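 NCI 60-cell-line human tumour screen, with subpanels for leukemia, melanoma, lung, colon, kidney, ovary, breast, prostate and CNS. Compounds were dissolved in DMSO and tested at five ten-fold dilutions, highest 10^-4 M (10^-3 M for some). Endpoints were GI50, TGI and LC50, reported as negative log molar. Some compounds were assayed once, others two or three times.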

B1647 = assay: Antiproliferative activity against human B1647 cells after 48 hrs by MTT assay; format: functional, cell-based
[3] = Cytotoxicity against human renal cancer cells; format: functional; settings: Cancer cell lines; for CC50: read-out: pLC50 (the source's name) (converted); for TGI: read-out: pTGI (converted); procedure, shortened: as §2
[4] = Cytotoxicity against human melanoma cells; format: functional; settings: Melanoma cell; for CC50: read-out: pLC50 (the source's name) (converted)
HL-60 = assay: Cytotoxicity against human HL60 cells after 48 hrs by MTT assay; format: functional, cell-based; settings: HL-60, 48 h
[5] = Cytotoxicity against human leukemia cells; format: functional; settings: Leukemia cell; for CC50: read-out: pLC50 (the source's name) (converted); for TGI: read-out: pTGI (converted); procedure, shortened: as §2
[6] = Cytotoxicity against human breast cancer cells; format: functional; settings: Cancer cell lines; for CC50: read-out: pLC50 (the source's name) (converted); for TGI: read-out: pTGI (converted)
Procedure, shortened: (§3)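 MTT cytotoxicity assay in breast cancer cell lines; proliferation expressed as percent growth inhibition relative to vehicle-treated control cells; IC50 reported.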

[7] = Cytotoxicity against human prostate cancer cells; format: functional; settings: Cancer cell lines; for CC50: read-out: pLC50 (the source's name) (converted); for TGI: read-out: pTGI (converted); procedure, shortened: as §2
[8] = Cytotoxicity against human ovarian cancer cells; format: functional; settings: Cancer cell lines; for CC50: read-out: pLC50 (the source's name) (converted); for TGI: read-out: pTGI (converted)
[9] = Cytotoxicity against human central nervous system cancer cells; format: functional; settings: Cancer cell lines; for CC50: read-out: pLC50 (the source's name) (converted); for TGI: read-out: pTGI (converted); procedure, shortened: as §2
[10] = Inhibition of plasma membrane electron transport pathway in mitochondrial gene-knockout human HL60p'0 cells by WST1 reduction assay; procedure, shortened: as §1
Mo7e = assay: Antiproliferative activity against human Mo7e cells after 48 hrs by MTT assay; format: functional, cell-based
[11] = Cytotoxicity against human mitochondrial gene-knockout human HL60p'0 cells after 48 hrs by MTT assay; format: functional, cell-based
[12] = Cytotoxicity against human colon cancer cells; format: functional; settings: Cancer cell lines; for CC50: read-out: pLC50 (the source's name) (converted); procedure, shortened: as §2
MCF7 [13] = assay: Cytotoxicity against human MCF7 cells; format: functional, cell-based
MCF7 [14] = assay: Inhibition of proteasome in human MCF7 cells assessed as effect on stability of BCA2 protein at 10 umol/L in presence of cyclohexamide after 8 hrs by Western blot
Procedure, shortened: (§4)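 MCF7 cells, 1×10^6 seeded per well, grown overnight; cycloheximide 100 μmol/L added alone or with MG-132 (10 μmol/L) or compound, total 8 and 16 h; lysates Western blotted with anti-BCA2, anti-C-erbB2 and β-actin antibodies; BCA2 and C-erbB2 levels expressed relative to β-actin by densitometry.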

MCF7 [15] = assay: Inhibition of proteasome in human MCF7 cells assessed as increase in stability of BCA2 protein at 10 umol/L in presence of cyclohexamide after 16 hrs by Western blot; procedure, shortened: as §4
MDA-MB-231 = assay: Cytotoxicity against human MDA-MB-231 cells; format: functional, cell-based
MCF7 [16] = assay: Inhibition of proteasome in human MCF7 cells assessed as effect on stability of BCA2 protein at 1 umol/L in presence of cyclohexamide after 8 hrs by Western blot; procedure, shortened: as §4
[17] = Inhibition of plasma membrane electron transport pathway in human Mo7e cells by WST1 reduction assay; format: cell-based; procedure, shortened: as §1
[18] = Inhibition of plasma membrane electron transport pathway in human HEL cells by WST1 reduction assay; format: cell-based; procedure, shortened: as §1
[19] = Inhibition of plasma membrane electron transport pathway in human B1647 cells by WST1 reduction assay; format: cell-based; procedure, shortened: as §1
MCF7 [20] = assay: Inhibition of proteasome in human MCF7 cells assessed as increase in stability of BCA2 protein at 1 umol/L in presence of cyclohexamide after 16 hrs by Western blot; procedure, shortened: as §4
Hs-578T = assay: Cytotoxicity against human Hs578T cells; format: functional, cell-based; procedure, shortened: as §3
MCF7 [21] = assay: Effect on C-erbB2 protein stability in human MCF7 cells at 10 umol/L in presence of cyclohexamide by Western blot; format: functional, cell-based; procedure, shortened: as §4
Mus musculus = assay: Toxicity in ip dosed mouse assessed as maximum tolerated dose after 14 days; format: organism-based; settings: in vivo, 336 h
Procedure, shortened: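 Mice received a single i.p. injection of 400 mg/kg. If the animal survived 14 days, MTD was 400 mg/kg. If it died, the dose was lowered to 200 mg/kg and then halved repeatedly until a tolerated dose was found, which was taken as the MTD.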

MCF7 [22] = assay: Effect on beta-actin stability in human MCF7 cells at 10 umol/L in presence of cyclohexamide by Western blot; format: functional, cell-based; procedure, shortened: as §4

## O=C1Nc2ccc(Cl)cc2/C1=C\c1cccc(/C=C2/C(=O)Nc3ccc(Cl)cc32)n1
HEL
  Activity: Active
[1]
  IC50: > 117 µM
[2]
  GI50: 1.74 µM
  CC50: 20 µM
  TGI: 4.37 µM
B1647
  Activity: Active
[3]
  GI50: 1.26 µM
  CC50: 7.59 µM
  TGI: 2.95 µM
[4]
  GI50: 0.692 µM
  CC50: 7.94 µM
[4]; read-out: pTGI (converted)
  TGI: 1.91 µM
HL-60
  IC50: 3 µM
[5]
  GI50: 0.661 µM
  CC50: 47.9 µM
  TGI: 4.9 µM
[6]
  GI50: 1.12 µM
  CC50: 22.9 µM
  TGI: 4.17 µM
[7]
  GI50: 1.51 µM
  CC50: 24.5 µM
  TGI: 6.61 µM
[8]
  GI50: 1.26 µM
  CC50: 17.8 µM
  TGI: 4.17 µM
[9]
  GI50: 0.891 µM
  CC50: 14.8 µM
  TGI: 2.75 µM
[10]
  IC50: > 117 µM
Mo7e
  Activity: Active
[11]
  IC50: 3 µM
[12]
  GI50: 0.933 µM
  CC50: 15.1 µM
[12]; read-out: pTGI (converted)
  TGI: 2.57 µM

## CC(C)C[C@@H](C=O)NC(=O)[C@H](CC(C)C)NC(=O)[C@H](CC(C)C)NC(=O)OCc1ccccc1 [MG-132] (Cbz-Leu-Leu-Leu-aldehyde)
MCF7 [13]
  IC50: 0.3 µM
MCF7 [14]
  Activity: Active
MCF7 [15]
  fold change (FC): > 10
MDA-MB-231
  IC50: 0.25 µM
MCF7 [16]
  Activity: inactive

## O=C1Nc2ccc(O)cc2/C1=C\c1cccc(/C=C2/C(=O)Nc3ccc(O)cc32)n1
[17]
  IC50: 40 µM
HEL
  Activity: Active
[1]
  IC50: > 117 µM
[18]
  IC50: 40 µM
[2]
  GI50: 33.9 µM
B1647
  Activity: Active
[3]
  GI50: 34.7 µM
  CC50: 95.5 µM
  TGI: 69.2 µM
[4]
  GI50: 83.2 µM
[5]
  GI50: 17.4 µM
  CC50: 93.3 µM
  TGI: 55 µM
[6]
  GI50: 40.7 µM
  TGI: 85.1 µM
[7]
  GI50: 20 µM
[8]
  GI50: 83.2 µM
[9]
  GI50: 40.7 µM
[10]
  IC50: > 117 µM
Mo7e
  Activity: Active
[19]
  IC50: 40 µM
[12]
  GI50: 38.9 µM

## O=C1Nc2cccc(Cl)c2/C1=C\c1cccc(/C=C2/C(=O)Nc3cccc(Cl)c32)n1
[17]
  IC50: 15 µM
HEL
  Activity: Active
[1]
  IC50: > 117 µM
[18]
  IC50: 24 µM
MCF7 [20]
  fold change (FC): 2
[2]
  GI50: 0.676 µM
  CC50: 34.7 µM
  TGI: 2.69 µM
B1647
  Activity: Active
MCF7 [13]
  IC50: 0.23 µM
[3]
  GI50: 0.427 µM
  CC50: 7.59 µM
  TGI: 1.51 µM
[4]
  GI50: 0.589 µM
  CC50: 15.8 µM
HL-60
  IC50: 3 µM
Hs-578T
  IC50: 0.4 µM
MCF7 [21]
  Activity: inactive
Mus musculus
  MTD: 400 mg/kg
[5]
  GI50: 0.0912 µM
  CC50: 44.7 µM
  TGI: 1.91 µM
[6]
  GI50: 0.389 µM
  CC50: 39.8 µM
  TGI: 3.31 µM
MDA-MB-231
  IC50: 0.3 µM
[7]
  GI50: 0.437 µM
  CC50: 15.8 µM
  TGI: 2.09 µM
[8]
  GI50: 0.501 µM
  CC50: 30.9 µM
  TGI: 2.82 µM
[9]
  GI50: 0.603 µM
  CC50: 23.4 µM
  TGI: 2.82 µM
MCF7 [22]
  Activity: inactive
[10]
  IC50: > 117 µM
Mo7e
  Activity: Active
[11]
  IC50: 3 µM
[19]
  IC50: 30 µM
[12]
  GI50: 0.417 µM
  CC50: 19.1 µM
